Data published in ChEMBL document CHEMBL2169863, “Discovery, structure-activity relationship, and biological evaluation of noninhibitory small molecule chaperones of glucocerebrosidase” (J Med Chem, 2012).
The source made the active and inactive calls.

Columns and labels:
[1] = Activation of alpha-galactosidase using 4-MU-alpha-galactose as substrate
[2] = biological target: Lysosomal alpha-glucosidase (Homo sapiens) (UniProt P10253); assay: Activation of alpha-glucosidase using 4-MU-alpha-glucose as substrate
[3] = test system: T1, Lysosomal acid glucosylceramidase (Homo sapiens), P04062 [N409S]; assay: Activation of glucocerebrosidase N370S mutant in Gaucher patient spleen homogenates using 4-methylumbelliferone-Glc as substrate assessed as half-maximal activation concentration incubated for 5 mins prior to substrate addition measured after 30 to 45 mins by fluorimetric analysis; type: tissue-based
T1 sequence (whole entry): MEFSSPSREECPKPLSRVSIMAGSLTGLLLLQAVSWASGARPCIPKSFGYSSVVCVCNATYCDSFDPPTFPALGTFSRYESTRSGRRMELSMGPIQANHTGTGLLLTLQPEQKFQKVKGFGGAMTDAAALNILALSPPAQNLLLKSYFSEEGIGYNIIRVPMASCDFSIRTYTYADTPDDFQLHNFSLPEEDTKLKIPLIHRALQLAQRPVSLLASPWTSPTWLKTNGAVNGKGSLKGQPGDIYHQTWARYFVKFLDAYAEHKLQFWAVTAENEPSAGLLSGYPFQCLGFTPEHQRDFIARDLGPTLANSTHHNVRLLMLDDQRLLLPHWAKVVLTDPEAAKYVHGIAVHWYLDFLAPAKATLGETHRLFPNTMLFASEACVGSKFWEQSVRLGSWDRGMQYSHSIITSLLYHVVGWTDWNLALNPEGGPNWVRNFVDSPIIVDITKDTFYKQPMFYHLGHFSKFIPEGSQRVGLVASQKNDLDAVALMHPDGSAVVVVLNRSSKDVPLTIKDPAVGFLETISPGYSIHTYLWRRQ
Method in brief: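 Spleen homogenate (27 μg final) in pH 5 citrate/phosphate buffer with KCl, NaCl, MgCl₂ and 0.01% Tween-20. Compound was titrated 0.5 nM to 58 μM and preincubated 5 min at room temperature. Reaction used 1 mM 4MU-Glc for 30−45 min at 37 °C and was stopped with NaOH/glycine pH 10. Read-out was fluorescence at Ex 365/Em 440 nm. AC₅₀ is the average of N = 2.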

Compound	Activity [1]	Activity [2]	Activity [3]
Cc1cc(C)n2ncc(C(=O)Nc3ccc4c(c3)CCC4)c2n1	inactive	inactive	2.59 µM
COc1ccc(NC(=O)c2cnn3c(C)cc(C)nc23)cc1Cl	inactive	inactive	2.06 µM
Cc1cc(C)n2ncc(C(=O)NCc3ccco3)c2n1	inactive	inactive	51.7 µM
CNC(=O)c1cnn2c(C)cc(C)nc12	inactive	inactive	inactive
Cc1cc(C)n2ncc(C(=O)Nc3ccc(C(C)(C)C)cc3)c2n1	inactive	inactive	2.31 µM
Cc1ccc(NC(=O)c2cnn3c(C)cc(C)nc23)cc1	inactive	inactive	1.63 µM
CCc1ccc(NC(=O)c2cnn3c(C)cc(C)nc23)cc1	inactive	inactive	3.26 µM
CCc1ccc(NC(=O)c2cnn3c(C)cc(-c4ccccc4)nc23)cc1	inactive	inactive	12.9 µM
COc1ccc(NC(=O)c2cnn3c(C)cc(C)nc23)cc1F	inactive	inactive	1.46 µM
CC(=O)Nc1cccc(NC(=O)c2cnn3c(C)cc(C)nc23)c1	inactive	inactive	inactive
Cc1cc(C)n2ncc(C(=O)Nc3ccc(S(C)(=O)=O)cc3)c2n1	inactive	inactive	inactive
Cc1cc(C)n2ncc(C(=O)NCC(C)C)c2n1	inactive	inactive	32.6 µM
COc1cc(NC(=O)c2cnn3c(C)cc(C)nc23)cc(OC)c1OC	inactive	inactive	inactive
Cc1cc(C)n2ncc(C(=O)Nc3cc(Cl)cc(Cl)c3)c2n1	inactive	inactive	25.9 µM
Cc1cc(C)n2ncc(C(=O)Nc3cccc(C(F)(F)F)c3)c2n1	inactive	inactive	41.1 µM
O=C(Nc1ccccc1Sc1ccccc1)c1cnn2c(C(F)(F)F)cc(C3CC3)nc12	inactive	inactive	–
Cc1cc(C)n2ncc(C(=O)Nc3ccc(C#N)cc3)c2n1	inactive	inactive	20.6 µM
CC(=O)Nc1ccc(NC(=O)c2cnn3c(C)cc(C)nc23)cc1	inactive	inactive	inactive
O=C(Nc1ccc2c(c1)CCC2)c1cnn2c(C(F)F)cc(C3CC3)nc12	inactive	inactive	–
CCc1ccc(NC(=O)c2cnn3c(C(F)F)cc(C4CC4)nc23)cc1	inactive	inactive	–
COc1ccc(NC(=O)c2cnn3c(C)cc(C)nc23)cc1	inactive	inactive	8.19 µM
Cc1ccc(NC(=O)c2cnn3c(C)cc(C)nc23)c(C)c1	inactive	inactive	13 µM
Cc1cc(-c2ccccc2)n2ncc(C(=O)Nc3ccc(Cl)c(Cl)c3)c2n1	inactive	inactive	inactive
O=C(NC1CCCCC1)c1cnn2c(C(F)F)cc(C3CC3)nc12	inactive	inactive	–
Cc1cc(C)n2ncc(C(=O)Nc3ccc(C)c(C)c3)c2n1	inactive	inactive	1.46 µM
COc1ccc(NC(=O)c2cnn3c(-c4ccccc4)cc(C)nc23)cc1	inactive	inactive	inactive
COc1ccc(NC(=O)c2cnn3c(C)cc(C)nc23)cc1OC	inactive	inactive	inactive
Cc1cc(C)n2ncc(C(=O)Nc3ccccc3)c2n1	inactive	inactive	8.19 µM

Second part, the compound after the results:

Activity [1]	Activity [2]	Activity [3]	Compound
inactive	inactive	inactive	Cc1cc(C)n2ncc(C(=O)NC(C)C)c2n1
inactive	inactive	inactive	Cc1cc(C)n2ncc(C(=O)N3CCCC3)c2n1
inactive	inactive	18.3 µM	Cc1cc(C)n2ncc(C(=O)Nc3ccccc3Sc3ccccc3)c2n1
inactive	inactive	inactive	Cc1ccc(NC(=O)c2cnn3c(-c4ccccc4)cc(C)nc23)cc1
inactive	inactive	16.3 µM	Cc1cc(C)n2ncc(C(=O)Nc3ccccc3C)c2n1
inactive	inactive	inactive	Cc1cc(C)n2ncc(C(=O)Nc3cccc(C#N)c3)c2n1
inactive	inactive	32.6 µM	CC(=O)c1cccc(NC(=O)c2cnn3c(C)cc(C)nc23)c1
inactive	inactive	8.19 µM	Cc1cc(-c2ccccc2)nc2c(C(=O)Nc3ccc4c(c3)CCC4)cnn12
inactive	inactive	163 µM	CC(=O)c1ccc(NC(=O)c2cnn3c(C)cc(C)nc23)cc1
inactive	inactive	4.11 µM	Cc1cc(C)n2ncc(C(=O)N[C@H]3CC[C@H](C(C)(C)C)CC3)c2n1
inactive	inactive	6.51 µM	Cc1cc(C)n2ncc(C(=O)Nc3ccc4c(c3)OCO4)c2n1
inactive	inactive	51.7 µM	Cc1cc(C)n2ncc(C(=O)NCc3ccccc3)c2n1
inactive	inactive	6.51 µM	Cc1cccc(NC(=O)c2cnn3c(C)cc(C)nc23)c1
inactive	inactive	inactive	Cc1cc(C)n2ncc(C(=O)Nc3ccncc3)c2n1
inactive	inactive	10.3 µM	Cc1cc(C)n2ncc(C(=O)Nc3ccc4c(c3)OCCO4)c2n1
inactive	inactive	inactive	Cc1cc(-c2ccccc2)n2ncc(C(=O)Nc3ccccc3Sc3ccccc3)c2n1
inactive	inactive	–	Cc1cc(-c2ccccc2)nc2c(C(=O)Nc3ccc(Cl)c(Cl)c3)cnn12
inactive	inactive	25.9 µM	Cc1cc(C)n2ncc(C(=O)N[C@H]3CC[C@@H](C(C)(C)C)CC3)c2n1
inactive	inactive	10.3 µM	Cc1cc(C)n2ncc(C(=O)NC3CCCCC3)c2n1
